Experimental data as given in article PMC5306247 (European Journal of Drug Metabolism and Pharmacokinetics, 2016).
Several values for one entry are separate records, joined by “and”; a condition that tells them apart may be missing. Equal entries are not always repeated.

How the values were obtained:
[1] = tested on: CYP3A4; details: cited from earlier work
[2] = Clinical pharmacokinetics of CLP and its metabolites in plasma; format: in vivo, patients (human)
How it was run: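 Caucasian patients scheduled for PCI or coronarography got 75 mg daily for 7 days, fasting. On day 7, plasma was sampled at 0.5, 1, 2, 3, 4, 6, 12 and 24 h (44 patients) or at 0.5 and 2 h only (38). Plasma was spiked with piroxicam, acetonitrile-precipitated, filtered, dried and reconstituted for HPLC–MS/MS. Quantifiable ranges were parent 0.25–5, derivatized thiol metabolites 0.25–50 and main metabolite 50–10,000 ng/mL. Tmax was taken directly from measured concentrations.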

[3] = tested on: ADP-induced platelet aggregation; details: 75 mg CLP daily
[4] = in vivo; cited from earlier work
[5] = cited from earlier work
[6] = tested on: platelet aggregation; details: cited from earlier work

Question: With `COC(=O)[C@H](c1ccccc1Cl)N1CCC2SC(=O)C=C2C1` (stereo partly drawn) [2-oxo-CLP] as the molecule, how does the “share of 2-oxo-CLP transformed into the thiol entities by CYP3A4” value [1] read?
Answer: ~40% and 39.8%

Question: Which Tmax ([2]; human, plasma, oral, 75 mg) does the source give for `COC(=O)[C@H](c1ccccc1Cl)N1CCc2sccc2C1` [CLP, Clopidogrel] here?
Answer: 1 h

Question: What about the “median AUCagr for wt/wt genotype versus heterozygotes” value ([3]; samples 2–3 h after administration, p = 0.484) of the same molecule?
Answer: lower

Question: What about the “classification of patients by response to CLP” value ([3]; threshold for CLP resistance AUCagr above 486 AU*min) of the same molecule?
Answer: Almost all studied patients were classified as responders

Question: What about the “share of absorbed drug undergoing bioactivation pathway to thiol metabolite” value [4] of the same molecule?
Answer: Approximately 15%

Question: What about the “patients treated with CLP who respond poorly to the drug” value [5] of the same molecule?
Answer: 5–50%

Question: For `O=C(O)[C@H](c1ccccc1Cl)N1CCc2sccc2C1` [CLPM], which “time after CLP administration up to which concentrations were quantifiable” value ([2]; patients, 75 mg CLP daily, day 7, plasma) is on record?
Answer: up to 24 h

Question: With `COC(=O)[C@H](c1ccccc1Cl)N1CCC(S)/C(=C\C(=O)O)C1` (stereo partly drawn) [H3] as the molecule, how does the antiaggregation properties [6] read?
Answer: only H4 exhibits antiaggregation properties

Question: Which antiaggregation properties [6] does the source give for `COC(=O)C(c1ccccc1Cl)N1CCC(S)C(=CC(=O)O)C1` (stereo not drawn) [H4] here?
Answer: exhibits antiaggregation properties
